This note sets out measurements from ChEMBL document CHEMBL1914448, “Proteolytically stable cancer targeting peptides with high affinity for breast cancer cells” (J Med Chem, 2011).

Activity calls are given as the source filed them. Peptide text beside a SMILES is read from it. Where only a bound is given, the exact number is not on record here.

In general, Kd refers to the equilibrium constant for the complex coming apart.

The test system of data set [1] is HUVEC. Description: Drug uptake in human HUVEC cells at 10 '-5 mol/L after 30 mins by confocal microscopy. The data set is classed as ADME, cell-based. As to conditions: 0.5 h, 10 µM. Summed up: (§1)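 MDA-MB-435 or HUVEC cells (50,000) grown on coverslips for 24 h at 37 °C, then exposed to FITC-labelled peptide at 10−5 mol/L in serum-free medium for 30 min at 37 °C. Cells washed, fixed on ice in 2% formaldehyde for 20 min, nuclei stained with DAPI. Imaged by fluorescence microscopy (20×); the same samples were taken to confocal optical sectioning (40× oil) to confirm internalization.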

The subject of a further data set is MCF-10A. Nature of the data set: Drug uptake by human MCF10A cells assessed as increase in fluorescently labeled cells after 30 mins by FACS analysis relative to untreated control. The data set is classed as ADME, cell-based. To be noted: 0.5 h. Summed up:
(§2)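 Cells grown to 80% confluence, trypsinized, seeded at 10^6 per well for 24 h at 37 °C, then exposed to FITC-labeled peptides at 10−5 mol/L in serum-free medium for 30 min at 37 °C. Washed three times with PBS, trypsinized to strip surface-bound peptide, analyzed by flow cytometry. Untreated-cell autofluorescence set the cutoff for labeled cells. Repeated 2−3 times.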

The subject of data set [2] is HUVEC. Description: Drug uptake in human HUVEC cells assessed as increase in fluorescently labeled cells after 30 mins by FACS analysis relative to untreated control. The data set is classed as ADME, cell-based. As to conditions: 0.5 h. Summed up:
as §2

A short description of data set [3]: Cytotoxicity against human MDA-MB-435 cells assessed as cell viability up to 100 uM by MTT assay. The data set is classed as cell-based. To be noted: read-out: Activity. Summed up: (§3)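 MDA-MB-435 cells seeded at 1 × 10^4 cells/well in serum-free RPMI with antibiotics, 37 °C, 5% CO2; after 24 h, peptides (1−100 μM, made up in sterile water) added for 48 h; doxorubicin positive control, untreated negative control. MTT (5 mg/mL medium) 3.5 h, formazan dissolved in DMSO, A570 with 650 nm reference. Viability = absorbance treated/untreated; triplicate, mean.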
(Tetrazolium dyes change colour on reduction, which living cells bring about.)

For data set [4], the system named is MCF7. Description: Drug uptake in human MCF7 cells assessed as increase in fluorescently labeled cells at 10 '-5 mol/L after 30 mins by FACS analysis relative to WNleEAAYQRFL peptide. The data set is classed as ADME, cell-based. To be noted: mcf7, 0.5 h, 10 µM. In a few lines:
as §2
On the technique in general: Flow cytometry measures light scatter and fluorescence of single cells or particles in a stream.

Data set [5] has as its system MDA-MB-435. Nature of the data set: Drug uptake in human MDA-MB-435 cells at 10 '-5 mol/L after 30 mins by confocal microscopy. It is filed as ADME, cell-based. To be noted: mda-mb-435, 0.5 h, 10 µM. Summed up: as §1
The test system of data set [6] is MDA-MB-231. Nature of the data set: Drug uptake in human MDA-MB-231 cells assessed as increase in fluorescently labeled cells at 10 '-5 mol/L after 30 mins by FACS analysis relative to WNleEAAYQRFL peptide. It is filed as ADME, cell-based. To be noted: mda-mb-231, 0.5 h, 10 µM. In a few lines:
as §2

Data set [7] relates to Serum. Nature of the data set: Proteolytic stability in human serum assessed as compound degradation from 0.5 to 24 hrs by RP-HPLC analysis. The data set is classed as ADME, cell-free. Summed up:
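25% human serum in RPMI, equilibrated at 37 °C, with peptide added from a 1 mM aqueous stock. Aliquots taken at 0, 0.5, 1, 5 and 24 h, proteins precipitated with methanol at 4 °C and spun down. Supernatant run on C18 RP-HPLC with a 12−100% IPA/water gradient, detection at 214 nm. Peaks quantified by area; identity checked by MALDI-TOF.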

For data set [8], the system named is Liver. Nature of the data set: Proteolytic stability in CD1 mouse liver homogenate up to 48 hrs by RP-HPLC analysis. It is filed as ADME, tissue-based. As to conditions: tissue homogenate. Summed up:
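Homogenate prepared from male CD-1 mouse liver in ice-cold HEPES pH 7.4, centrifuged, and its protein set by BCA. Peptide stock (1 mM in 5% ACN/water) diluted into homogenate plus RPMI pH 7.4 (2.94 mg protein total), shaken at 37 °C up to 48 h. Timed aliquots analyzed by RP-HPLC.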

The species entered for a further data set is Homo sapiens. Description: Binding affinity to human MDA-MB-435 cell membrane at 10 '-5 mol/L after 30 mins by fluorescence microscopy. Summed up:
as §1

The subject of data set [9] is MCF7. Description: Drug uptake in human MCF7 cells assessed as increase in fluorescently labeled cells at 10 '-5 mol/L after 30 mins by FACS analysis relative to untreated control. The data set is classed as ADME, cell-based. As to conditions: mcf7, 0.5 h, 10 µM. In a few lines:
(§4)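 Cells grown to 80% confluence, trypsinized, seeded at 10^6 per well and cultured 24 h. They were then exposed to FITC-peptide at 10−5 mol/L in serum-free medium for 30 min at 37 °C, washed, and trypsinized to strip surface-bound peptide. Read by flow cytometry as percent cells above the autofluorescence cutoff of untreated cells. Repeated 2−3 times.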

The subject of data set [10] is MDA-MB-435. Nature of the data set: Binding affinity to human MDA-MB-435 cells assessed as decrease in fluorescence after 30 mins by FACS analysis in the presence of unlabelled compound. It is filed as functional, cell-based. Summed up: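 Competition assay by flow cytometry in MDA-MB-435 cells. FITC-labelled peptide at 10−5 mol/L was co-incubated with a 50-fold excess of the same unlabelled peptide for 30 min at 37 °C. Cells washed with ice-cold PBS, then FACS as in the uptake assay. Repeated 2−3 times.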

Data set [11] deals with MDA-MB-231. Nature of the data set: Drug uptake in human MDA-MB-231 cells assessed as increase in fluorescently labeled cells at 10 '-5 mol/L after 30 mins by FACS analysis relative to untreated control. The data set is classed as ADME, cell-based. To be noted: mda-mb-231, 0.5 h, 10 µM. In a few lines:
as §4

Data set [12] relates to MDA-MB-435. Description: Drug uptake in human MDA-MB-435 cells assessed as increase in fluorescently labeled cells at 10 '-5 mol/L after 30 mins by FACS analysis relative to untreated control. It is filed as ADME, cell-based. As to conditions: mda-mb-435, 0.5 h, 10 µM. In a few lines:
as §4

In data set [13] the test system is MDA-MB-435. Nature of the data set: Drug uptake in human MDA-MB-435 cells assessed as increase in fluorescently labeled cells at 10 '-5 mol/L after 30 mins by FACS analysis relative to WNleEAAYQRFL peptide. As to conditions: mda-mb-435, 0.5 h, 10 µM. The data set is classed as ADME, cell-based. Summed up: as §2
Data set [14] relates to MDA-MB-435. Nature of the data set: Growth inhibition of human MDA-MB-435 cells at 15 uM by MTT assay. It is filed as functional, cell-based. In a few lines: as §3
Data set [15] relates to MDA-MB-435. Nature of the data set: Binding affinity to human MDA-MB-435 cells by CyQuant GR fluorescent dye-based assay. It is filed as functional, cell-based.
For data set [16], the system named is Serum. Nature of the data set: Proteolytic stability in human serum assessed as compound degradation after 30 mins by RP-HPLC analysis. The data set is classed as ADME, cell-free. To be noted: 0.5 h. In a few lines: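 Final mix of 25% human serum in RPMI, equilibrated at 37 °C for 15 min. Peptide added from a 1 mM water stock (100 μL into 1 mL total). Aliquots taken at 0, 0.5, 1, 5 and 24 h and quenched in methanol; serum proteins pelleted. Supernatant analysed by RP-HPLC (12–100% IPA/water, 214 nm); peaks integrated, with fragments identified by MALDI-TOF.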

The test system of data set [17] is Liver. Description: Proteolytic stability in CD1 mouse liver homogenate after 15 mins by RP-HPLC analysis. It is filed as ADME, tissue-based. To be noted: tissue homogenate, 0.25 h. In a few lines: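 Liver homogenate from male CD-1 mice, made in ice-cold HEPES pH 7.4 and centrifuged; supernatant adjusted to 14.7 mg/mL protein. Peptide added from a 1 mM stock in 5% ACN/water (100 μL) to 200 μL homogenate plus 700 μL RPMI, pH 7.4 (2.94 mg protein). Incubated at 37 °C with shaking, sampled at intervals, and analysed by RP-HPLC.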

Data set [18] deals with MDA-MB-435. Description: Drug uptake in human MDA-MB-435 cells assessed as internalization at 10 '-5 mol/L after 30 mins by fluorescence microscopy. To be noted: mda-mb-435, 0.5 h, 10 µM. It is filed as ADME, cell-based. In a few lines:
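MDA-MB-435 cells (50 000) grown on coverslips for 24 h at 37 °C, then given FITC-labeled peptide at 10−5 mol/L in serum-free medium for 30 min at 37 °C. Washed, fixed on ice with 2% formaldehyde for 20 min, nuclei stained with DAPI. Imaged by fluorescence microscopy at 20×; internalization confirmed by confocal optical sectioning, 40× oil lens, 1.64 μm steps.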

As to `CCCC[C@@H](NC(=O)[C@@H](N)Cc1c[nH]c2ccccc12)C(=O)N[C@@H](CCC(=O)O)C(=O)N[C@@H](C)C(=O)N[C@@H](C)C(=O)N[C@@H](Cc1ccc(O)cc1)C(=O)N[C@@H](CCC(N)=O)C(=O)N[C@H](CCCNC(=N)N)C(=O)N[C@@H](Cc1ccccc1)C(=O)N[C@@H](CC(C)C)C(=O)O` (HELM PEPTIDE1{W.[CCCC[C@@H](N[*:1])C(=O)[*:2]].E.A.A.Y.Q.[dR].F.L}$$$$V2.0), the Drug uptake entry with HUVEC [1] is recorded as “Not Active”; with MCF-10A, 36%; with HUVEC [2] it was 12%; in the data set with MDA-MB-435 [5], “Active”; in the data set with MCF7 [9], 68%; with MDA-MB-231 [11] it was 45%. Besides, the Drug uptake in the data set with MDA-MB-435 [12] was found to be 35%. In addition, in [3], the viability is greater than 98%. Further, the “fold change (FC)” value with MCF7 [4], with MDA-MB-231 [6] and in the data set with MDA-MB-435 [13] was 3.5 each time. For the same compound, the Stability result in the data set on Serum [7] and in the data set on Liver [8] was “Stable” throughout. Also, the result in the data set filed under Homo sapiens was Active. Besides, the outcome in the data set on MDA-MB-435 [10] was inactive.
With `COc1cccc2c1C(=O)c1c(O)c3c(c(O)c1C2=O)C[C@@](O)(C(=O)CO)C[C@@H]3O[C@H]1C[C@H](N)[C@H](O)[C@H](C)O1`, the “growth inhibition (GI)” value in the data set with MDA-MB-435 [14] was “Active”.
On to `CCCC[C@H](NC(=O)C[C@H](N)C(=O)NCc1cccc2ccccc12)C(=O)N[C@@H](CCC(=O)O)C(=O)N[C@@H](C)C(=O)N[C@@H](CC(=O)N[C@@H](Cc1ccc(O)cc1)C(=O)N[C@@H](CCC(N)=O)C(=O)N[C@@H](CC(=O)N[C@@H](Cc1ccccc1)C(=O)N[C@@H](CC(C)C)C(=O)O)C(=O)NCCCCN)C(=O)NC`, for which the Drug uptake with MCF-10A worked out at 55%; with HUVEC [2] it was 35%. Moreover, in data set [3], the viability was greater than 98%. Besides, the “fold change (FC)” value in the data set on MCF7 [4], with MDA-MB-231 [6] and in the data set with MDA-MB-435 [13] was 3 in each case. The Stability result in the data set on Serum [7] and with Liver [8] was “Stable” each time.
Turning to `CCCC[C@H](NC(=O)[C@@H](N)Cc1c[nH]c2ccccc12)C(=O)N[C@@H](CCC(=O)O)C(=O)N[C@@H](C)C(=O)N[C@@H](C)C(=O)N[C@@H](Cc1ccc(O)cc1)C(=O)N[C@@H](CCC(N)=O)C(=O)N[C@@H](CCCNC(=N)N)C(=O)N[C@@H](Cc1ccccc1)C(=O)N[C@@H](CC(C)C)C(=O)O` (HELM PEPTIDE1{W.[Nle].E.A.A.Y.Q.R.F.L}$$$$V2.0), the affinity with MDA-MB-435 [15], expressed as Kd, was 42 µM. Moreover, the Stability result with Serum [16] and in the data set on Liver [17] was “Unstable” throughout. Besides, the results for the Drug uptake in the data set with MCF7 [9], in the data set on MDA-MB-231 [11] and in the data set with MDA-MB-435 [12] were 22%, 16% and 10%, respectively.
As for H-WEEAAYQRFL-OH, the Drug uptake is 60% in the data set on MCF7 [9], 33% in the data set on MDA-MB-231 [11] and 14% in the data set with MDA-MB-435 [12].
For `CCCC[C@H](NC(=O)C[C@H](N)C(=O)NCc1cccc2ccccc12)C(=O)N[C@@H](CCC(=O)O)C(=O)N[C@@H](CC(=O)N[C@@H](C)C(=O)N[C@@H](Cc1ccc(O)cc1)C(=O)N[C@@H](CCC(N)=O)C(=O)N[C@@H](CC(=O)N[C@@H](Cc1ccccc1)C(=O)N[C@@H](CC(C)C)C(=O)O)C(=O)NCCCCN)C(=O)NC`, the Drug uptake result in the data set with HUVEC [1] is recorded as “Not Active”; with MCF-10A, 50%; in the data set on HUVEC [2], 30%; in the data set on MDA-MB-435 [5], “Active”; with MDA-MB-435 [18], “Active”. The viability in [3] was greater than 98%. Also, the “fold change (FC)” value with MCF7 [4], in the data set on MDA-MB-231 [6] and in the data set with MDA-MB-435 [13] was 3 each time. In addition, the Stability result with Serum [7] and with Liver [8] was “Stable” in each case. The result in the data set listed under Homo sapiens was Active.
